The text below walks through data of ChEMBL document CHEMBL1127480, “Evaluation of a vitamin-cloaking strategy for oligopeptide therapeutics: biotinylated HIV-1 protease inhibitors” (J Med Chem, 1994).

In test [1] the target is Human immunodeficiency virus type 1 protease (Human immunodeficiency virus 1, UniProt Q72874). Nature of the test: In vitro inhibitory activity against […].
Test [2] concerns CV-1. The experiment in a line: Inhibition of p24 expression was measured at 1 uM using vaccinia virus vVK/CV-1 assay; Inactive. In kind it is functional, cell-based. The note with it: Cercopithecidae.
Test [3] relates to CV-1. Nature of the test: Inhibition of p24 expression was measured at 1 uM using vVK/CV-1 assay. The test is classed as functional, Cercopithecidae. The note with it: Chlorocebus aethiops.
Test [4] in a line: Inhibition of viral RNA in PBMC assay on day 4 at concentration of 100 nM. The test is classed as functional. The settings on record: Homo sapiens, 96 h.
A short description of test [5]: p24 expression was measured by PBMC assay on day 4 at concentration of 1 nM. The test is classed as functional. The note with it: Homo sapiens, 96 h.
Test [6] is described as follows: Inhibition of viral RNA in HIVD34-infected PBMC assay on day 4 at concentration of 1 nM. In kind it is functional. The settings on record: Homo sapiens, 96 h.
The nature of test [7]: Inhibition of viral RNA in HIVD34-infected PBMC assay on day 4 at concentration of 10 nM. In kind it is functional. The settings on record: Homo sapiens, 96 h.
Test [8] has as its system Caco-2. The experiment in a line: % control value in caco-2-cell monolayer. The arrangement: concentration or dose not given beside the values. In kind it is functional, Homo sapiens. In a few lines:
(§1)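 Caco-2 monolayers (passage 25) on Transwell inserts, equilibrated 30 min in HBSS with 25 mM glucose, 10 mM Hepes pH 7.35 at 37 °C. Apical side given 10 nM [3H]biotin alone or with 300 μM unlabeled biotin or conjugate (final MeOH 1–5%). Basolateral samples taken over time; [3H]mannitol integrity marker; Student's t-test; triplicate determinations.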

Test [9] is described as follows: p24 expression was measured by PBMC assay on day 4 at concentration of 10 nM. In kind it is functional. The settings on record: Homo sapiens, 96 h.
Test [10] has as its system Caco-2. The experiment in a line: Effect on the apical to basolateral transport of [3H]biotin in caco-2-cell monolayer. In kind it is functional, Homo sapiens. In a few lines:
as §1
On the technique in general: Passage across Caco-2 layers is used to estimate intestinal permeability.

A short description of test [11]: Inhibition of p24 expression in PBMC assay on day 4 at concentration of 100 nM. The note with it: Homo sapiens, 96 h. In kind it is functional.
Test [12] can be described thus: Inhibition of p24 expression in HIVD34-infected PBMC assay on day 4 at concentration of 4 nM. The test is classed as functional. The settings on record: Homo sapiens, 96 h.
The nature of test [13]: Inhibition of viral RNA in HIVD34-infected PBMC assay on day 4 at concentration of 4 nM. The test is classed as functional. The note with it: Homo sapiens, 96 h.
A short description of test [14]: Inhibition of viral RNA in HIVD34-infected PBMC assay on day 4 at concentration of 40 nM. In kind it is functional. The note with it: Homo sapiens, 96 h.
The nature of test [15]: Inhibition of p24 expression in HIVD34-infected PBMC assay on day 4 at concentration of 40 nM. The test is classed as functional. The settings on record: Homo sapiens, 96 h.
Test [16] is described as follows: Inhibition of p24 expression in HIVD34-infected PBMC assay on day 4 at concentration of 1 nM. The test is classed as functional. The settings on record: Homo sapiens, 96 h.
Test [17] in a line: Inhibition of p24 expression in HIVD34-infected PBMC assay on day 4 at concentration of 10 nM. In kind it is functional. The settings on record: Homo sapiens, 96 h.
Test [18] can be described thus: Inhibition of viral RNA in HIVD34-infected PBMC assay on day 4 at a concentration of 100 nM. The settings on record: Homo sapiens, 96 h. In kind it is functional.
Test [19] is described as follows: Inhibition of p24 expression in HIVD34-infected PBMC assay on day 4 at concentration of 100 nM. In kind it is functional. The settings on record: Homo sapiens, 96 h.
Test [20] has as its system CV-1. Nature of the test: Inhibition of p24 expression was measured at 1 uM using vVK/CV-1 assay; Inactive. The note with it: Cercopithecidae. The test is classed as functional, cell-based.

Activity calls are given as the source filed them. The calls are words filed in the database; no cut-off is given here.

On to `CC[C@@H](C)[C@@H](CNC(=O)CCCC[C@@H]1SC[C@@H]2NC(=O)NC21)NC(=O)[C@H](C(C)C)[C@@H](O)[C@H](O)[C@H](CC1CCCCC1)NC(=O)c1ccccc1OCCOc1ccccc1` (some centres undefined), for which, in test [1], the Ki (commonly a measure of affinity in units of concentration, obtained from inhibition or displacement) is greater than 100 nM. The inhibition (usually the percentage by which the read-out fell short of the control) with CV-1 [2] is “inactive”.

Molecule `CC[C@@H](C)[C@H](NC(=O)[C@H](C(C)C)[C@@H](O)[C@H](O)[C@H](CC1CCCCC1)NC(=O)c1ccccc1SCCCCC[C@@H]1SCC2NC(=O)NC21)C(=O)NCCc1scnc1C` (some centres undefined) displayed a Ki in test [1] of 4 nM. In the test on CV-1 [3], this molecule came in with an inhibition at 1 µM of 34%.

As to `CC[C@@H](C)[C@H](NC(=O)[C@H](C(C)C)[C@@H](O)[C@H](O)[C@H](CC1CCCCC1)NC(=O)c1ccccc1OCCCCC[C@@H]1SC[C@H]2NC(=O)N[C@@H]12)C(=O)NCc1ccccn1`, the inhibition at 0.1 µM in test [4] is 17%; in test [11] it was 83%. For the same molecule, the inhibition at 0.001 µM in test [5] stood at 2%; in test [6], 15%. Further, in [1], the Ki turned out to be 10 nM. For the same molecule, the values for the inhibition at 0.01 µM in test [7] and in test [9] were 10% and 5%, respectively. In addition, the Control in the test on Caco-2 [8] is recorded as 85%. Further, the inhibition at 1 µM in the test with CV-1 [3] worked out at 24%. Also, the Transport with Caco-2 [10] is 15.8 pM min-1 (mg of protein)-1.

Regarding `CC[C@@H](C)[C@H](NC(=O)[C@H](C(C)C)[C@@H](O)[C@H](O)[C@H](CC1CCCCC1)NC(=O)CCCC[C@@H]1SCC2NC(=O)N[C@@H]21)C(=O)NCc1ccccn1` (some centres undefined), the affinity in [1], expressed as Ki, was 45 nM. Besides, the Control in the test on Caco-2 [8] is 129%. Further, the inhibition at 1 µM with CV-1 [3] is 9%. Besides, in the test on Caco-2 [10], the Transport is recorded as 24.1 pM min-1 (mg of protein)-1.

The molecule `O=C(O)CCCC[C@@H]1SC[C@@H]2NC(=O)N[C@@H]21` [BIOTIN] yielded a Control in the test with Caco-2 [8] of 0%. Further, in the test on Caco-2 [10], the Transport is given as 0 pM min-1 (mg of protein)-1.

`CC[C@@H](C)[C@H](NC(=O)[C@H](C(C)C)[C@@H](O)[C@H](O)[C@H](CC1CCCCC1)NC(=O)c1ccccc1SCCCCC[C@@H]1SCC2NC(=O)NC21)C(=O)NCc1ccccn1` (some centres undefined) returned a Ki in test [1] of 53 nM.

As to `Cc1cn([C@H]2C[C@H](N=[N+]=[N-])[C@@H](CO)O2)c(=O)[nH]c1=O` [ZIDOVUDINE], the inhibition at 0.004 µM in [12] was found to be 2%; in test [13], 0%. The inhibition at 0.04 µM in test [14] worked out at 90%; in test [15] it was 81%.

Turning to `CC[C@H](C)[C@H](NC(=O)[C@H](C(C)C)[C@@H](O)[C@H](O)[C@H](CC1CCCCC1)NC(=O)[C@H](Cc1c[nH]cn1)NC(=O)COc1cccc2ccccc12)C(=O)NCc1ccccn1`, the inhibition at 0.001 µM in test [16] was found to be 38%; in test [6] it was 30%. This molecule also returned a Ki in test [1] of less than 1 nM. The inhibition at 0.01 µM turned out to be 82% in [17] and 80% in [7]. Also, the inhibition at 0.1 µM was determined as 98% in test [18] and 95% in test [19]. Further, the inhibition at 1 µM in the test on CV-1 [3] is greater than 80%.

In the case of `CC[C@@H](C)[C@H](NC(=O)[C@H](C(C)C)[C@@H](O)[C@H](O)[C@H](CC1CCCCC1)NC(=O)[C@@H](NC(=O)CCCC[C@H]1SC[C@H]2NC(=O)NC21)C(C)C)C(=O)NCc1ccccn1` (some centres undefined), the inhibition at 0.1 µM was 69% in [4] and 89% in [11]. The inhibition at 0.001 µM in test [16] amounted to 7%; in test [6], 18%. In addition, in [1], the Ki was less than 4 nM. For the same molecule, the inhibition at 0.01 µM in test [17] is 11%; in test [7] it was 22%. Moreover, in the test with Caco-2 [8], the Control stood at 122%. In the test with CV-1 [3], at 1 µM the inhibition was 26%. Moreover, the Transport in the test on Caco-2 [10] is listed as 22.7 pM min-1 (mg of protein)-1.

On to `CC[C@@H](C)[C@H](NC(=O)[C@H](C(C)C)[C@@H](O)[C@H](O)[C@H](CC1CCCCC1)NC(=O)CCCC[C@@H]1SCC2NC(=O)NC21)C(=O)NCCc1scnc1C` (some centres undefined), for which, in test [1], affinity was put at a Ki of 130 nM. The same molecule showed an inhibition at 1 µM in the test on CV-1 [3] of 15%.

Turning to `CC[C@@H](C)[C@H](NC(=O)[C@H](C(C)C)[C@@H](O)[C@H](O)[C@H](CC1CCCCC1)NC(=O)CCCCCNC(=O)CCCC[C@@H]1SCC2NC(=O)N[C@@H]21)C(=O)NCc1ccccn1` (some centres undefined), in test [1], the Ki was determined as 20 nM. Besides, the inhibition result in the test on CV-1 [20] was “inactive”. In the test with Caco-2 [8], this molecule showed a Control of 111%. In addition, the Transport in the test on Caco-2 [10] is reported as 20.6 pM min-1 (mg of protein)-1.
